Screens (PubChem BioAssay)
KCNQ1 act = potentiators or activators of human KCNQ1 potassium channel; P51787; B-score at 10 µM; AID 2648; actives 0.35% (n = 310,000); CHO-K1 KCNQ1, thallium flux FluxOR fluorescence; stronger effect = higher value;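 active means fluorescence ratio B-score, a plate-corrected score, at least three library SD, with initial intensity B-score within 5 SD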
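Schedule – 37 °C overnight plating, 90-min dark dye load, 20-min compound pretreatment · System – stable KCNQ1 CHO-K1 line · Probe or stimulus – thallium- and potassium-containing depolarizing buffer · Measured by – kinetic FluxOR fluorescence, 10 s baseline plus 110 s post-stimulus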
hERG protect = compounds protecting human hERG from proarrhythmic drug block. AID 1511. actives 0.51% (n = 310,000). Q12809. activation (rescue from dofetilide block), less the hit threshold, % at 10 µM. CHO-hERG, FluxOR thallium flux, dofetilide IC70 present;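 active means activation above the mean of controls blocked by dofetilide plus 5 SD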;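 further: thallium influx through hERG after potassium depolarization seen as dye fluorescence rise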
KCNQ1 block = human KCNQ1 channel inhibition; actives 1.3% (n = 310,000); B-score at 10 µM; P51787; CHO-K1 KCNQ1, FluxOR thallium flux fluorescence; stronger effect = higher value;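 active means compounds whose thallium flux B-score, printed positive for inhibition, exceeds three library SD while starting fluorescence stays within three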;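 further: channel opened by potassium depolarization with thallium stimulus after 20 min compound exposure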
Kir21 inh = blocks the mouse Kir2.1 inward-rectifier potassium channel; P35561; HEK293-Kir2.1, FluxOR thallium flux fluorescence; stronger effect = lower value; B-score at 10 µM; actives 0.85% (n = 310,000); AID 1672;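 active means fluorescence ratio B-score at or below minus 3 SD of library scores, with starting-brightness B-score within 2 SD, cut at about -4.2 in these data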;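 further: channel flux triggered by added potassium and thallium sulfate stimulus; B-score of peak minus minimum fluorescence over baseline after thallium stimulus; more negative B-score means stronger Kir2.1 block with less thallium influx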
Target sequence (P35561 whole entry, looked up): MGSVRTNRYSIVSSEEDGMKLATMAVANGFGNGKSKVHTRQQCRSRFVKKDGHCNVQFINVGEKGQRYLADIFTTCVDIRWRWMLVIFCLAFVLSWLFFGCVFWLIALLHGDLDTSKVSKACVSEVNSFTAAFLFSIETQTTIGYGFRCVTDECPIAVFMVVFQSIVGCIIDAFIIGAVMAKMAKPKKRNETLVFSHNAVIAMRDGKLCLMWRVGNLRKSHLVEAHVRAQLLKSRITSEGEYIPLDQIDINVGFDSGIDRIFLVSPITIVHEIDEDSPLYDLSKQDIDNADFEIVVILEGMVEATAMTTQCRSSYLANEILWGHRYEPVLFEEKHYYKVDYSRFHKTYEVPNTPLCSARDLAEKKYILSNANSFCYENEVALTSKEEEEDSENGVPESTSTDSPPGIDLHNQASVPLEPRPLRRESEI
KCNK3 inh = human KCNK3 channel inhibition, primary screen; O14649; CHO-KCNK3 thallium flux, FluxOR fluorescence; stronger effect = lower value; B-score at 10 µM; actives 0.84% (n = 340,000); AID 602410;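 active means B-score under library mean minus 4 SD, starting fluorescence ratio at most library mean plus 5 SD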;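 further: more negative B-score means stronger inhibition of thallium flux through KCNK3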
KCNK9 inh = human KCNK9 channel inhibition. B-score at 10 µM. HEK293 KCNK9, FluxOR thallium flux fluorescence; stronger effect = lower value. actives 1.2% (n = 310,000);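 active means ratio B-score over 3 SD below the library mean, with starting fluorescence within 5 SD of its mean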;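 further: negative B-score means less thallium flux so channel inhibition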
* marks the source's active call; other numbers are inactive results; i = inactive; nt = not tested or not shown. An excerpt weighted towards active compounds, which were near 3.7% of everything screened.

SMILES	KCNQ1 act	hERG protect	KCNQ1 block	Kir21 inh	KCNK3 inh	KCNK9 inh
C[C@@H]1CCC[C@]2(O[C@H](CCO)C[C@@H](O)[C@@H]2O)O1	i	-4	i	1.5	i	i
O=C(COc1ccc(Cl)cc1)Nc1ccccc1C(=O)NCc1cccnc1	i	-16	i	0.34	i	i
COc1cc(SC)ccc1C(=O)NCCNC(=O)c1nonc1N	i	-8	i	0.05	i	i
Cc1cc(C)c(NS(=O)(=O)c2ccccc2)c(C)c1NS(=O)(=O)c1ccccc1	nt	nt	nt	nt	i	nt
Cc1ccccc1C(=O)NNC(=O)CSc1nc2ccccc2c(=O)[nH]1	i	-9	i	-0.2	i	i
COc1ccc(NC(=O)CCCC(=O)NCCc2ccc(OC)c(OC)c2)cc1	i	-13	i	-0.2	i	i
O=C(NCCc1ccccc1)c1ccc2c(c1)OCCCO2	i	-4	i	-0.69	i	i
O=C(NN1C(=O)/C(=C/c2ccc(O)c([N+](=O)[O-])c2)SC1=S)c1ccccc1Cl	i	-12	7*	1.1	i	i
Cc1cc(N/N=C/c2c[nH]c3ccccc23)c2ccccc2n1	i	-10	i	0.93	i	i
N#Cc1c(NC(=O)c2cccc(S(=O)(=O)Nc3ccc(C(=O)O)cc3)c2)sc2c1CCCC2	i	-8	i	0.17	i	i
COc1cccc(NC(=O)Nc2ccc(Br)cn2)c1	i	-16	i	1.7	i	i
Cc1ccc(OC(=O)c2ccc3nc(C)sc3c2)cc1	i	-6	i	-0.96	nt	i
CC1(C)OC(=O)C(=CNNc2c(Cl)cc(Cl)cc2Cl)C(=O)O1	i	-4	i	0.55	i	i
c1cc(C2CCN(Cc3nc(-c4ccc5c(c4)OCO5)no3)CC2)ccn1	i	-16	i	0.51	i	i
C#CCn1c(=NC(=O)CSC(C)=O)sc2cc(F)ccc21	i	0	i	-0.79	i	-7.8*
N=c1sccn1CC(=O)Nc1cc(Cl)ccc1Oc1ccccc1	i	-12	i	-4.8*	i	i
Cc1csc(NC(=O)C(C)Oc2ccc(Br)cc2)n1 (stereo unspecified)	i	-20	i	-5*	i	i
N=c1sccn1CC(=O)Nc1cccc(Oc2ccccc2)c1	i	-7	i	-4.3*	i	i
CC1=C([N+](=O)[O-])C(c2ccccc2)NC(=O)N1 (stereo unspecified)	i	-7	i	-0.01	i	i
N=c1n(Cc2ccccc2)c2ccccc2n1CC(O)COc1ccccc1 (stereo unspecified)	i	-23	i	-7.1*	i	i
COc1ccccc1NCC(=O)n1nc(C)cc1C	i	6.7*	i	-0.67	i	i
CCc1ccc(C(=O)CSC2=C(C#N)C(c3ccco3)C(C(C)=O)=C(C)N2)cc1 (stereo unspecified)	i	-10	i	-0.79	nt	-11*
CCCC[C@@H]1C[C@H]1[C@@H](NC(=O)c1cccs1)c1ccc(C(F)(F)F)cc1	i	-15	i	0.58	nt	-7.3*
O=C(Cc1ccc(Cl)cc1)NNC(=S)NC(=O)c1cccs1	i	-11	i	1.2	i	i
COc1cc(/C=C2\SC(=S)N(NC(=O)c3ccccc3O)C2=O)ccc1O	i	4	6*	-1.9	i	i
SMILES	KCNQ1 act	hERG protect	KCNQ1 block	Kir21 inh	KCNK3 inh	KCNK9 inh
O=C(NC(=S)N(CCCCO)C1CCCCC1)c1sc2ccccc2c1Cl	31*	18*	i	-2.3	i	i
O=C(O)C1CCCN1S(=O)(=O)c1ccc(F)cc1 (stereo unspecified)	i	-3	i	-1.7	i	i
Cc1ccc(CNC(=O)N2CCN(c3ccc(C)cc3)CC2)cc1	i	-8	i	0.01	i	i
Cc1cccc(NC(=O)c2ccccc2OCC(=O)c2ccccc2)c1	i	-12	i	-1.1	i	i
Cc1ccc(NC(=O)CCCc2ccccc2)nc1	i	-16	6*	0.83	i	i
Oc1ccccc1N1CCN(CC(O)COC2CCCc3ccccc32)CC1 (stereo unspecified)	i	-6	i	0.12	i	i
CCOC(=O)Nc1cccc(OCC(=O)Nc2ccc3c(c2)CCC3)c1	nt	nt	nt	nt	i	nt
O=C(NC1CCN(Cc2ccccc2)CC1)c1ccc(Cl)cc1Cl	i	-2	i	-6.5*	i	i
O=S(=O)(c1cc(Cl)cc(Cl)c1)N1CCCC1c1nc2ccccc2s1 (stereo unspecified)	i	-6	i	1.1	i	i
Cc1cccc(C)c1NC(=O)COC(=O)/C=C/c1ccc(S(=O)(=O)N2CCOCC2)cc1	nt	nt	nt	nt	i	nt
CCOC(=O)c1c(-c2ccc(C)o2)csc1NC(=S)NC(=O)N(C)C	39*	14*	i	-0.04	i	i
COc1ccccc1/C=N/Nc1cc(C)nc2ccc(C)cc12	i	-10	i	-0.62	i	i
N/C(=N\OC(=O)c1ccccc1Br)c1ccc([N+](=O)[O-])cc1	i	-4	i	-0.27	i	i
CCOc1c(OC(C)=O)ccc(/C=C/c2ccc3cccc(OC(C)=O)c3n2)c1[N+](=O)[O-]	i	-13	12*	-0.05	i	i
COc1ccccc1CCNC(=O)Nc1cccc([N+](=O)[O-])c1	i	-4	6*	-0.38	i	i
Clc1ccc(C2[C@H]3CN(Cc4ccc(-c5ccccc5)cc4)[C@H](c4ccccc4)C34CC2(c2ccccc2)C4)cn1 (stereo partly specified)	i	-7	i	0.01	nt	i
O=C(Nc1ccc(CN2CCOCC2)cc1)c1ccc(Cl)cc1Cl	i	-2	i	0.04	i	i
CCC(C)c1ccccc1NC(=O)c1cc2cccc([N+](=O)[O-])c2[nH]1 (stereo unspecified)	i	-11	8*	0.77	i	i
COc1cccc(OCC(=O)NNC(=O)C(=O)Nc2ccc(OC)cc2OC)c1	11*	23*	i	0.56	i	i
CCCOc1ccc(-c2c(C(=O)N/N=C/c3ccccc3OCC)nnn2-c2nonc2N)cc1	i	37*	i	0.19	i	i
CC(C)C[C@@H](CNCC(=O)[C@H](C)NC(=O)c1[nH]cnc1C(=O)N[C@H](CN)CC(C)C)NC(=O)c1nc[nH]c1C(=O)N[C@@H](C)C(=O)O	nt	nt	nt	nt	i	nt
CSc1nc2c(c(=O)[nH]1)C(c1ccc(Br)cc1)CC(=O)N2 (stereo unspecified)	i	11*	i	-0.12	i	i
